Source: ChEMBL document CHEMBL1124429, “Heterocyclic analogues of benzamide antiarrhythmic agents” (J Med Chem, 1989)
Where “and” joins values, the source holds several entries; their conditions need not be identical. Identical values can stand only once.

Tests used:
Canis familiaris [1] = organism: Canis familiaris; assay: Maximum percent change in functional refractory period (FRP) at 10 uM on Canine ventricular muscle fibre.; parameters: species or system Canis lupus familiaris, Muscle tissue
Method in brief: (§1)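 Canine right ventricular papillary muscle strips were superfused at 36 ± 0.5 °C with saline gassed with 95% O2/5% CO2. Diastolic threshold was found with 2-ms stimuli at 4000 ms cycle length, then pacing at 4× threshold for 60 min equilibration. FRP was measured at 1000 ms cycle length by S1-S2 premature stimulus after every tenth S1. Conduction time came from a bipolar electrogram. Various compound concentrations were tested, one compound per strip, with vehicle controls. Percent change from control was taken at 10 µM, or the maximum change with its concentration; for N ≥ 3, mean with range.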

Canis familiaris [2] = organism: Canis familiaris; assay: Maximum percent change in repolarization at 100 uM concentration on Canine Purkinje fibers.; assay type: functional, Canis lupus familiaris, Purkinje fiber
Method in brief: (§2)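 Isolated canine Purkinje fibers were superfused with physiological saline gassed with 95% O2/5% CO2 (pH 7.35–7.40) at 36 ± 0.5 °C. Paced at 1.0 Hz with 2-ms pulses at twice diastolic threshold. After up to 1 h stabilization, compounds were tested over 10^-8 to 10^-3 M, 30 min per concentration, one compound per fiber, with vehicle controls. Intracellular microelectrodes (3 M KCl) recorded Vmax and APD95; maximum percent change from control is reported with its concentration.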

Canis familiaris [3] = organism: Canis familiaris; assay: The maximum percent change in action potential (Vmax) at concentration observed (100 uM) was tested on Canine Purkinje fibers; parameters: species or system Canis lupus familiaris, Purkinje fiber; conditions: dog
Method in brief: (§3)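 Canine Purkinje fibers were held in oxygenated (95% O2–5% CO2) physiological saline, pH 7.35–7.40, at 36 ± 0.5 °C and paced at 1.0 Hz with 2-ms pulses at twice diastolic threshold. Intracellular microelectrodes (3 M KCl) recorded Vmax and APD95 simultaneously. After up to 1 h of stabilization, compounds were tested from 10^-8 to 10^-3 M with 30 min per concentration. One compound per fiber, with vehicle controls. For N ≥ 3, values are the mean with the range.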

Canis familiaris [4] = organism: Canis familiaris; assay: Percent change from control in the rate of rise of phase 0 of the action potential at 10 uM concentration on Canine Purkinje fibers.; value ranges from -20 - -3; assay type: organism-based, Canis lupus familiaris, Purkinje fiber; conditions: dog, in vitro
Canis familiaris [5] = organism: Canis familiaris; assay: Maximum percent change in conduction time (CT) at 10 uM concentration tested on Canine ventricular muscle fibre; assay type: functional, Canis lupus familiaris, Muscle tissue; method in brief: as §1
Canis familiaris [6] = organism: Canis familiaris; assay: Percent change in repolarization at 10 Purkinje fibers.; value ranges from -13 - -3; assay type: functional, Canis lupus familiaris, Purkinje fiber; method in brief: as §3
Canis familiaris [7] = organism: Canis familiaris; assay: Maximum percent change in functional refractory period (FRP) at 100 uM on Canine ventricular muscle fibre.; parameters: species or system Canis lupus familiaris, Muscle tissue; method in brief: as §1
Canis familiaris [8] = organism: Canis familiaris; assay: Maximum percent change in repolarization at 10 uM concentration on Canine Purkinje fibers.; assay type: functional, Canis lupus familiaris, Purkinje fiber; method in brief: as §2
Canis familiaris [9] = organism: Canis familiaris; assay: Percent change from control in conduction time (CT) at 10 uM concentration tested on Canine ventricular muscle fibre.; value ranges from -20-2; assay type: functional, Canis lupus familiaris, Muscle tissue; method in brief: as §1
Canis familiaris [10] = organism: Canis familiaris; assay: Maximum percent change in repolarization at 30 uM concentration on Canine Purkinje fibers.; assay type: functional, Canis lupus familiaris, Purkinje fiber; method in brief: as §2
Canis familiaris [11] = organism: Canis familiaris; assay: The maximum percent change in action potential (Vmax) at concentration observed (30 uM ) was tested on Canine Purkinje fibers; parameters: species or system Canis lupus familiaris, Purkinje fiber; conditions: dog; method in brief: as §3
Canis familiaris [12] = organism: Canis familiaris; assay: Percent change from control in the functional refractory period (FRP) at 10 uM conc on Canine ventricular muscle fibre.; value ranges from -9-28; parameters: species or system Canis lupus familiaris, Muscle tissue; method in brief: as §1
Canis familiaris [13] = organism: Canis familiaris; assay: Maximum percent change in conduction time (CT) at 100 uM concentration tested on Canine ventricular muscle fibre; assay type: functional, Canis lupus familiaris, Muscle tissue; method in brief: as §1
Canis familiaris [14] = organism: Canis familiaris; assay: Percent change in repolarization at 10 Purkinje fibers.; value ranges from -19 - 1; assay type: functional, Canis lupus familiaris, Purkinje fiber; method in brief: as §3
Canis familiaris [15] = organism: Canis familiaris; assay: Percent change from control in conduction time (CT) at 10 uM concentration tested on Canine ventricular muscle fibre.; assay type: functional, Canis lupus familiaris, Muscle tissue; method in brief: as §1
Canis familiaris [16] = organism: Canis familiaris; assay: Maximum Percent change from control in the rate of rise of phase 0 of the action potential at 100 uM concentration on Canine Purkinje fibers.; assay type: Canis lupus familiaris, Purkinje fiber; conditions: dog, in vitro; method in brief: as §2
Canis familiaris [17] = organism: Canis familiaris; assay: Maximum Percent change from control in the rate of rise of phase 0 of the action potential at 30 uM concentration on Canine Purkinje fibers.; parameters: species or system Canis lupus familiaris, Purkinje fiber; conditions: dog, in vitro; method in brief: as §2
Canis familiaris [18] = organism: Canis familiaris; assay: Percent change from control in the rate of rise of phase 0 of the action potential at 10 uM concentration on Canine Purkinje fibers.; value ranges from -17 - -7; assay type: organism-based, Canis lupus familiaris, Purkinje fiber; conditions: dog, in vitro
Canis familiaris [19] = organism: Canis familiaris; assay: Percent change from control in the functional refractory period (FRP) at 10 uM conc. on Canine ventricular muscle fibre.; parameters: species or system Canis lupus familiaris, Muscle tissue; method in brief: as §1
Canis familiaris [20] = organism: Canis familiaris; assay: Maximum percent change in functional refractory period (FRP) at 1 uM on Canine ventricular muscle fibre.; parameters: species or system Canis lupus familiaris, Muscle tissue; method in brief: as §1
Cavia porcellus [21] = organism: Cavia porcellus; assay: Concentration of compound which gives a 20% decrease in contractile force was tested on papillary muscle of guinea pig, activity was expressed as EC-20.; assay type: functional; conditions: Muscle tissue
Method in brief: (§4)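 Contractile force measured in an isolated cardiac muscle preparation. Value is the concentration giving a 20% decrease in force of contraction. NR marks that this decrease was not reached. Values come from individual experiments; for N ≥ 3, the mean is given with the range.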

Canis familiaris [22] = organism: Canis familiaris; assay: Maximum percent change in conduction time (CT) at 0.1 uM concentration tested on Canine ventricular muscle fibre; assay type: functional, Canis lupus familiaris, Muscle tissue; method in brief: as §1
Canis familiaris [23] = organism: Canis familiaris; assay: Percent change from control in the rate of rise of phase 0 of the action potential at 10 uM concentration on Canine Purkinje fibers.; parameters: species or system Canis lupus familiaris, Purkinje fiber; conditions: dog, in vitro
Canis familiaris [24] = organism: Canis familiaris; assay: Maximum percent change in repolarization at 1 uM concentration on Canine Purkinje fibers.; assay type: functional, Canis lupus familiaris, Purkinje fiber; method in brief: as §2
Cavia porcellus [25] = organism: Cavia porcellus; assay: Concentration of compound which gives a 20% decrease in contractile force was tested on papillary muscle of guinea pig, activity was expressed as EC-20; NR is not reached..; assay type: functional; conditions: Muscle tissue; method in brief: as §4
Canis familiaris [26] = organism: Canis familiaris; assay: Percent change in repolarization at 10 Purkinje fibers.; value ranges from 3-7; assay type: functional, Canis lupus familiaris, Purkinje fiber; method in brief: as §3
Canis familiaris [27] = organism: Canis familiaris; assay: Percent change from control in conduction time (CT) at 10 uM concentration tested on Canine ventricular muscle fibre.; M is minimal(<10% change in CT); assay type: functional; conditions: Canis lupus familiaris, Muscle tissue; method in brief: as §1
Canis familiaris [28] = organism: Canis familiaris; assay: Maximum percent change in repolarization at 0.1 uM concentration on Canine Purkinje fibers.; assay type: functional, Canis lupus familiaris, Purkinje fiber; method in brief: as §2

## CCN(CC)CCCNC(=O)c1cccc2[nH]ccc12
Canis familiaris [1]
  FRP: 11%
Canis familiaris [2]
  APD95: -26%
Canis familiaris [3]
  Vmax: -31%
Canis familiaris [4]
  Vmax: -11.3%
Canis familiaris [5]
  CT: -7%
Canis familiaris [6]
  APD95: -7.7%
Canis familiaris [7]
  FRP: 36%
Canis familiaris [8]
  APD95: -3%
Canis familiaris [9]
  CT: -8.8%
Canis familiaris [10]
  APD95: -22%
Canis familiaris [11]
  Vmax: -15% and -39%
Canis familiaris [12]
  FRP: 10%
Canis familiaris [13]
  CT: 12%

## CCN(CC)CCCNC(=O)c1cc2cccc(O)c2[nH]1
Canis familiaris [14]
  APD95: -10%
Canis familiaris [15]
  CT: -3%
Canis familiaris [16]
  Vmax: -45%
Canis familiaris [17]
  Vmax: -20% and -26%
Canis familiaris [2]
  APD95: -53%
Canis familiaris [18]
  Vmax: -11%
Canis familiaris [19]
  FRP: 9%
Canis familiaris [5]
  CT: -23%
Canis familiaris [7]
  FRP: 19%
Canis familiaris [20]
  FRP: 8%
Canis familiaris [10]
  APD95: -14%
Cavia porcellus [21]
  EC20: 36 µM
Canis familiaris [22]
  CT: -8%

## CCN(CC)CCCNC(=O)c1c(O)cc(C)nc1C
Canis familiaris [16]
  Vmax: 7%
Canis familiaris [23]
  Vmax: 4.6%
Canis familiaris [17]
  Vmax: -1%
Canis familiaris [24]
  APD95: 4%
Canis familiaris [19]
  FRP: 13%
Cavia porcellus [25]
  EC20: Not reached
Canis familiaris [26]
  APD95: 5%
Canis familiaris [27]
  CT: Minimal
Canis familiaris [28]
  APD95: 5%
Canis familiaris [10]
  APD95: 15%
Canis familiaris [13]
  CT: -7%
